# According to ChEMBL document CHEMBL1142895, “Discovery of a new insecticide lead by optimizing a target-diverse scaffold: tetrazolinone derivatives” (2007):
# Active and inactive are the calls of the source. The rule behind the calls is not given here.
# Assays:
# Triticum aestivum [1] = assay: Inhibition of root growth of Triticum aestivum at 100 mg/L; format: functional
# How it was run: (§1)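 Seeds of each species were grown in Petri dishes with 10 seeds per dish, at 28 °C, 70–80% RH, 16:8 h light:dark photoperiod and 3000 lx light for 5 days. Root and stem lengths were measured for the 10 seeds and averaged. Each test and its controls were run in three replicates, and the data were given probit analysis.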
# Triticum aestivum [2] = assay: Herbicidal activity against Triticum aestivum at 450 g ai/ha in greenhouse in vivo test; format: functional, organism-based
# Cucumis sativus [3] = assay: Inhibition of stem growth of Cucumis sativus at 100 mg/L; format: functional; how it was run: as §1
# Radish [4] = assay: Herbicidal activity against Raphanus sativus at 450 g ai/ha in greenhouse in vivo test; format: functional, organism-based
# Radish [5] = assay: Inhibition of stem growth of Raphanus sativus at 100 mg/L; format: functional; how it was run: as §1
# Aphis = assay: Insecticidal activity against Aphis medicagini at 250 mg/L; format: functional
# How it was run: (§2)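 Groups of 10 of each species were placed in glass Petri dishes and sprayed with test solution using a Potter sprayer. After air-drying, they were held under normal rearing conditions. Mortality at 72 h was taken from the number and size of live larvae relative to untreated controls.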
# Echinochloa crus-galli [6] = assay: Herbicidal activity against Echinochloa crus-galli at 450 g ai/ha in greenhouse in vivo test; format: functional, organism-based
# Cucumis sativus [7] = assay: Herbicidal activity against Cucumis sativus at 450 g ai/ha in greenhouse in vivo test; format: functional, organism-based
# [8] = test system: Brassica rapa subsp. oleifera; assay: Inhibition of stem growth of Brassica campestris at 100 mg/L; format: functional; how it was run: as §1
# Radish [9] = assay: Inhibition of root growth of Raphanus sativus at 100 mg/L; format: functional; how it was run: as §1
# Echinochloa crus-galli [10] = assay: Inhibition of root growth of Echinochloa crus-galli at 100 mg/L; format: functional; how it was run: as §1
# Tetranychus cinnabarinus = assay: Insecticidal activity against Tetranychus cinnabarinus at 250 mg/L; format: functional; how it was run: as §2
# Cucumis sativus [11] = assay: Inhibition of root growth of Cucumis sativus at 100 mg/L; format: functional; how it was run: as §1
# Echinochloa crus-galli [12] = assay: Inhibition of stem growth of Echinochloa crus-galli at 100 mg/L; format: functional; how it was run: as §1
# Sorghum bicolor [13] = assay: Inhibition of stem growth of Sorghum bicolor at 100 mg/L; format: functional; how it was run: as §1
# [14] = test system: Brassica rapa subsp. oleifera; assay: Herbicidal activity against Brassica campestris at 450 g ai/ha in greenhouse in vivo test; format: functional, organism-based
# Sorghum bicolor [15] = assay: Herbicidal activity against Sorghum bicolor at 450 g ai/ha in greenhouse in vivo test; format: functional, organism-based
# Sorghum bicolor [16] = assay: Inhibition of root growth of Sorghum bicolor at 100 mg/L; format: functional; how it was run: as §1
# [17] = test system: Brassica rapa subsp. oleifera; assay: Inhibition of root growth of Brassica campestris at 100 mg/L; format: functional; how it was run: as §1
# Triticum aestivum [18] = assay: Inhibition of stem growth of Triticum aestivum at 100 mg/L; format: functional; how it was run: as §1
Compound,inhibition at 100 µg/mL (Triticum aestivum [1]),Activity (Triticum aestivum [2]),inhibition at 100 µg/mL (Cucumis sativus [3]),Activity (Radish [4]),inhibition at 100 µg/mL (Radish [5]),Activity (Aphis),Activity (Echinochloa crus-galli [6]),Activity (Cucumis sativus [7]),inhibition at 100 µg/mL [8],inhibition at 100 µg/mL (Radish [9]),inhibition at 100 µg/mL (Echinochloa crus-galli [10]),Activity (Tetranychus cinnabarinus),inhibition at 100 µg/mL (Cucumis sativus [11]),inhibition at 100 µg/mL (Echinochloa crus-galli [12]),inhibition at 100 µg/mL (Sorghum bicolor [13]),Activity [14],Activity (Sorghum bicolor [15]),inhibition at 100 µg/mL (Sorghum bicolor [16]),inhibition at 100 µg/mL [17],inhibition at 100 µg/mL (Triticum aestivum [18])
O=c1n(Cc2ccccc2F)nnn1-c1ccc(Cl)cc1,0%,inactive,0%,inactive,0%,5%,inactive,inactive,0%,0%,0%,10%,0%,0%,0%,inactive,inactive,0%,0%,0%
CCCCCCCCSc1nnc(Cn2nnn(-c3ccc(Cl)cc3)c2=O)o1,0%,inactive,0%,inactive,0%,3.3%,inactive,inactive,0%,0%,0%,2.9%,0%,0%,0%,inactive,inactive,0%,0%,0%
O=c1n(Cc2cccc(F)c2)nnn1-c1ccc(Cl)cc1,40%,inactive,30%,inactive,0%,0%,inactive,inactive,0%,0%,70%,5.7%,50%,0%,0%,inactive,inactive,0%,0%,40%
CC(C)(C)c1ccc(CSc2cnn(C(C)(C)C)c(=O)c2Cl)cc1 [PYRIDABEN],–,–,–,–,–,–,–,–,–,–,–,100%,–,–,–,–,–,–,–,–
CCCCCCCCSc1nnc(Cn2nnn(-c3ccc(Cl)cc3)c2=O)s1,30%,inactive,0%,inactive,0%,0%,inactive,inactive,0%,40%,40%,2.9%,30%,0%,0%,inactive,inactive,50%,40%,0%
CCCCSc1nnc(Cn2nnn(-c3ccc(Cl)cc3)c2=O)s1,40%,inactive,0%,inactive,0%,0%,inactive,inactive,40%,30%,70%,5.7%,0%,30%,40%,inactive,inactive,50%,50%,40%
